Measured values of several laboratories.
Observed: cell growth or viability

Compound	cell line	assay	setting	quantity	result
N.N.[Cl][Pt][Cl]	CCD-18Co	ATP luminescence		GI50	1.1 mg/L
CC[C@@]1(OC(=O)[C@@H](N)CCSC)C(=O)OCc2c1cc1n(c2=O)Cc2cc3cc4c(cc3nc2-1)OCO4	HepG2	MTT		IC50	0.113 µM
N[C@@H](Cc1ccc(N(CCCl)CCCl)cc1)C(=O)O	HepG2	CCK-8	48 h	IC50	36.5 µM
CC1=C(O)C(=O)C=C2C1=CC=C1[C@@]2(C)CC[C@@]2(C)[C@@H]3C[C@](C)(C(=O)O)CC[C@]3(C)CC[C@]12C	HepG2	MTT	20 µM	inhibition	92%
CC[C@@]1(OC(=O)CN)C(=O)OCc2c1cc1n(c2=O)Cc2cc3cc4c(cc3nc2-1)OCO4	HepG2	MTT		IC50	0.025 µM
N.N.[Cl][Pt][Cl]	Huh-7	MTT	20 µM	inhibition	76.4%
COc1cc(OC)c(/C=C/S(=O)(=O)Nc2ccc(OC)c(N)c2)c(OC)c1	RF1	trypan blue	96 h	IC50	0.004 µM
CCOC(=O)C1=C(N)N(c2ccc(C(=O)OCC)cc2)C(O)=C(C#N)C12C(=O)Nc1ccccc12 (stereo not shown)	HepG2	MTT	12.5 µM, 24 h	viability	33.9%
N.N.[Cl][Pt][Cl]	A-431	SRB		EC50	1.8 µM
CCC1(OC(=O)C(C)c2ccc3cc(OC)ccc3c2)C(=O)OCc2c1cc1n(c2=O)Cc2cc3cc4c(cc3nc2-1)OCO4 (stereo not shown)	HepG2	MTT		IC50	3.5 µM
C=CC(=O)Nc1cc(Nc2nccc(-c3cn(C)c4ccccc34)n2)c(OC)cc1N(C)CCN(C)C	NCI-H292	ATP luminescence	72 h	GI50	3.75 µM
CC[C@H](C)[C@H](N)C(=O)O[C@]1(CC)C(=O)OCc2c1cc1n(c2=O)Cc2cc3cc4c(cc3nc2-1)OCO4	HepG2	MTT		IC50	0.098 µM
O=C1[O][Pt]2([NH][C@@H]3CCCC[C@H]3[NH]2)[O]C1=O	PNT2	MTT	96 h	IC50	1.3 µM
